CHRM5 PAM: CHRM5 positive allosteric modulation. activation, % at 3 µM. P08912. CHO-K1 hM5, Fluo-8 calcium, ACh EC20 PAM; 0% = ACh EC20, 100% = ACh EC100. 360,000 tested, 0.3% active;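 active means activation above the run cutoff, the mean activation of all test compounds plus 3 SD, cut at about 18% in these data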
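Probe or stimulus: acetylcholine, EC20 level; Assay system: human M5 receptor in CHO-K1 cells; Schedule: compound preincubation 140 s before EC20 acetylcholine addition; Technique: intracellular calcium via Fluo-8 fluorescence; Dosing: single-point, 3 µM nominal; Read-out basis: percent activation from peak-over-basal fluorescence ratio, scaled EC20-to-EC100 acetylcholine; Repeats: one well per compound, no replicates.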
M4 antag: blocks acetylcholine activation of human M4 receptor. P08173. CHO-hM4 cells, ACh EC80, Fluo-8 calcium fluorescence. inhibition, % at 3 µM. 360,000 tested, 0.73% active. AID 624125;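 active means inhibition above its plate's cutoff, the mean inhibition of sample wells plus 3 SD, cut at about 27% in these data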;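 further: 0% = acetylcholine EC80 with DMSO and 100% = DMSO without agonist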
Target sequence (P08173 whole entry, looked up): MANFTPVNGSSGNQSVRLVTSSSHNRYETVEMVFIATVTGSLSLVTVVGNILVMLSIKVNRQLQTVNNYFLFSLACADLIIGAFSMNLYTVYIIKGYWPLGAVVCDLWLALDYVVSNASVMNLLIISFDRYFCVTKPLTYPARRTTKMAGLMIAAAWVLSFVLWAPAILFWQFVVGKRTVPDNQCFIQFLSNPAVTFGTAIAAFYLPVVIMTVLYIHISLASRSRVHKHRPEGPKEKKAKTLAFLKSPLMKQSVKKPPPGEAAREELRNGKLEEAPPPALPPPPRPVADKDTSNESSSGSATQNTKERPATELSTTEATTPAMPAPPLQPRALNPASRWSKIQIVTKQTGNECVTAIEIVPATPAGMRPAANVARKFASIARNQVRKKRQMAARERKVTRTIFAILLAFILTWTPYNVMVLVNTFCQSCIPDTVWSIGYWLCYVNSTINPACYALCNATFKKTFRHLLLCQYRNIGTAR
M5 ag: agonists of human muscarinic M5 receptor (CHRM5); 360,000 tested, 0.19% active; CHO-K1 hM5 cells, Fluo-8 calcium fluorescence; 0% DMSO wells, 100% maximal acetylcholine response; AID 624037; activation, % at 3 µM; P08912;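 active means activation above the run's mean over test compounds plus 3 SD, cut at about 23% in these data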;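 further: signal is peak over basal fluorescence ratio across the kinetic read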
CHRM4 PAM: positive allosteric modulators of human muscarinic M4 receptor | CHO-K1 hM4/Gqi5, Fluo-8 calcium fluorescence, ACh EC20; 0% = ACh EC20, 100% = maximal ACh | P08173 | activation, % at 3 µM | 360,000 tested, 0.4% active | AID 624126;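 active means activation above its plate's cutoff, the mean activation of sample wells plus 3 SD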
M4 ag: CHRM4 agonism in calcium assay; P08173; CHO-K1 hM4/Gqi5, Fluo-8 calcium fluorescence; vehicle 0%, full acetylcholine response 100%; activation, % at 3 µM; 360,000 tested, 0.14% active;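 active means activation above the run mean over all test wells plus 3 SD, cut at about 32% in these data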;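 further: peak over basal fluorescence ratio per well then scaled between controls; 0% = DMSO wells and 100% = acetylcholine at EC100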
M5 antag: antagonists of human muscarinic M5 receptor (CHRM5); P08912; CHO-hM5 cells, Fluo-8 calcium fluorescence, ACh EC80; inhibition, % at 3 µM; 360,000 tested, 0.59% active; AID 624040;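 active means inhibition above a per-plate cutoff, the mean of that plate's test compounds plus 3 SD, cut at about 27% in these data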;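 further: 0% = acetylcholine EC80 with DMSO and 100% = DMSO without agonist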
The depositor's hits bear a star; ! = repeats disagree. Sampled rows, rich in hits. Any-hit rate of the full collection: about 1.9%.

SMILES	CHRM5 PAM	M4 antag	M5 ag	CHRM4 PAM	M4 ag	M5 antag
Fc1ccc(-c2csc3[n+]2CCS3)cc1	3	0	-16	4	0	-1
Cc1occc1C(=O)NC(C)c1ccc2c(c1)OCO2 (stereo not drawn)	1	-9	0	3	1	-1
O=C(NC1CCN(Cc2ccccc2)CC1)C1COc2ccccc2O1 (stereo not drawn)	-43	18	-13	-14	2	64*
COc1ccc(C2=NOC(Cn3nc(C(=O)NCc4ccc(OC(F)(F)F)cc4)cc3-c3ccccc3)C2)cc1 (stereo not drawn)	-2	4	2	-2	2	9
CC(=O)N1c2ccc(S(=O)(=O)N3CCC(C(=O)N4CCN(c5cc(Cl)ccc5C)CC4)CC3)cc2CC1C (stereo not drawn)	-17	36*	5	-18	21	28*
CCOc1ccc2cc(S(=O)(=O)N3CCCCC3)ccc2c1	-1	12	-4	0	1	4
COc1ccc2c(C#CCCO)c(-c3ccc(S(C)(=O)=O)cc3)sc2c1	-18	32*	-6	-13	27	18
COc1cccc(-c2sc3ccccc3c2-c2ccc(OCCN(C)C)cc2)c1	-15	47*	-7	2	9	22
CCOC(=O)C1CCCN(C(=S)Nc2ccc(Nc3ccccc3)cc2)C1 (stereo not drawn)	-8	16	32*	-11	5	1
Cn1c(C(=O)OC(C(=O)NC2CCCCC2)c2cccnc2)cc2sccc21 (stereo not drawn)	-5	-4	-8	4	2	41*
COc1ccc(Cn2ccnc2SCC(=O)Nc2ccccc2)cc1	6	-5	-3	4	2	5
O=c1[nH]c(C2CCN(S(=O)(=O)c3ccc(S(=O)(=O)NC4CC4)cc3)CC2)nc2c1nnn2Cc1cccc(F)c1	0	45*	-4	-20	0	7
CN(C)CCCN1c2ccccc2Sc2ccccc21	-20	51*	1	-17	7	90*
CCCn1cnnc1CNC(=O)[C@H]1O[C@@H](n2ccc(N)nc2=O)[C@H](O)[C@@H]1O	2	1	1	2	0	-9
COc1ccccc1-c1sc2ccccc2c1-c1ccc(OCCN2CCCCC2)cc1	0	1	-1	-2	8	-4
CC(C)(C)n1cnc2cc(NCc3ccc(Br)cc3)ccc21	-6	-1	-4	-3	3	27*
CC(=O)c1ccc(Oc2cc(C(F)(F)F)cnc2C(N)=O)cc1	-2	-1	-2	10	1	4
COc1cc(C#Cc2c(-c3cncn3C)n(C)c3ccc(-c4ccc(CN5CCOCC5)cc4)cc23)cc(OC)c1	-5	30*	-2	-10	5	7
NS(=O)(=O)c1ccc(NC(=S)NCCc2ccccc2)cc1	-6	0	-1	-2	1	9
C/C(=N\NC(=O)c1cccc(C)c1)c1ccc(N2CCOCC2)cc1	19*	-20	-2	3	3	-10
CSCCC(NC(=O)COc1ccccc1)C(=O)N(C)CC(=O)Nc1c(C)cccc1C (stereo not drawn)	3	-15	1	8	2	-1
CN(C)c1ccc(C(=O)/C=C/c2cccnc2)cc1	-4	1	-1	0	1	4
Cc1cc(NC(=O)Nc2cccc(Cl)c2)n(-c2ccccn2)n1	-13	1	2	-14	22	7
COC(=O)c1ccc(S(=O)(=O)N2CCN(CCO)CC2)n1C	25*	-3	5	17	1	1
O=C(N/N=C/c1ccco1)c1[nH]ncc1Br	0	1	-5	16	1	-8
SMILES	CHRM5 PAM	M4 antag	M5 ag	CHRM4 PAM	M4 ag	M5 antag
CC(=O)OCC(=O)[C@@]1(O)CC[C@H]2[C@@H]3CCC4=CC(=O)C=C[C@]4(C)[C@@]3(Cl)[C@@H](Cl)C[C@@]21C	-18	3	43*	3	0	9
COCCN1Cc2cccc(C(=O)Nc3c(C)cc(C)cc3C)c2C1=O	37*	-1	22	12	1	-4
CC1CCN(S(=O)(=O)c2ccc(N=NC3=C(O)CC(C)(C)CC3=O)cc2)CC1	-3	-11	-3	6	1	2
CCOCCCNC(=O)C(NC(=O)Cc1cccs1)c1ccc(C)cc1 (stereo not drawn)	6	-4	2	21*	0	9
O=[N+]([O-])c1cccc(COc2ccc(CN3CCCC3)cc2)c1	-13	28*	-4	-13	2	6
Cc1cc(C)c(C#N)c(Sc2nc(C)c([N+](=O)[O-])c(C)c2C#N)n1	-4	34*	-7	42*	2	8
CCOC(=O)CCCNC(=O)COC(=O)[C@@H]1CCCN1S(=O)(=O)c1ccc(Cl)cc1	0	9	0	-7	1	-4
CC(C)Cn1c(N)c(C(=O)CCl)c(=O)n(C)c1=O	-4	3	5	3	3	10
CCOC(=O)C(=N/O)/C(C)=N/NC(=O)C(=O)Nc1ccc(Cl)cc1	-20	6	4	-9	13	27*
CCOC(=O)c1ccc(NC(=O)CSc2nc3ncccc3[nH]2)cc1	-8	-16	4	4	5	7
O=C(c1c(F)cccc1F)N1CCCC(c2nc(-c3ccc(Cl)cc3)no2)C1 (stereo not drawn)	-25	-4	-4	-10	10	28*
COc1cc(C(=O)NC2CC(C)(C)Cc3c2cnn3-c2ccccc2)cc(OC)c1OC (stereo not drawn)	0	-2	-2	4	-1	3
O=C(C1CC1)n1cc(C(=S)N2CCOCC2)c2ccccc21	13	1	-4	21*	4	-8
Cc1cc(C)n(/N=C/c2ccccc2O)c(=O)c1	25*	9	3	10	1	-19
COc1ccc(N(CC(=O)Nc2c(C)n(C)n(-c3ccccc3)c2=O)S(=O)(=O)c2ccc(F)cc2)cc1	21*	-8	-1	22*	4	11
Oc1ccc(Cl)cc1C1=NNC(c2cccs2)C1 (stereo not drawn)	-2	3	-1	-5	0	6
CN1CCN(CC/C=C2/c3ccccc3Sc3ccc(S(=O)(=O)N(C)C)cc32)CC1	-9	-3	0	-6	7	-2
COCCCN(C(=S)NC(=O)c1ccc(C(C)(C)C)cc1)c1c(N)n(Cc2ccccc2)c(=O)[nH]c1=O	-1	-2	-2	27*	2	6
O=C(CS(=O)(=O)c1ccccc1)Nc1ccc(Br)cn1	20*	12	0	10	1	-7

Screening data from PubChem BioAssay.
